Experimental data published in ChEMBL document CHEMBL2169852, “Naphthomycins L-N, ansamycin antibiotics from Streptomyces sp. CS” (J Nat Prod, 2012).
Converted amounts (≈) assume the structure as drawn. The source made the active and inactive calls. The calls are words filed in the database; no cut-off is given here.

Legend:
Pyricularia oryzae [1] = assay: Antifungal activity against Pyricularia oryzae at 800 ug/ml incubated for 48 hrs by microdilution method; type: functional, organism-based
Method in brief: (§1)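 Fungus pre-grown on PDA at 22 °C for 7–10 days. Modified standardized broth microdilution with compounds at 50–800 μg/mL (final) in fungal suspension, final DMSO ≤3%. DMSO-only and compound-free fungal wells served as controls. Incubated at 22 °C for 48 h. MIC is the lowest concentration with no visible growth. Run in triplicate.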

Fusarium verticillioides [2] = assay: Antifungal activity against Fusarium moniliforme at 800 ug/ml incubated for 48 hrs by microdilution method; type: functional, organism-based
Method in brief: (§2)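 Modified standardized broth microdilution. Phytopathogenic fungi pre-grown on PDA at 22 °C for 7–10 days. Test compounds added at 50–800 μg/mL to wells with fungal suspension, 0.2 mL final volume, DMSO ≤3% final. DMSO served as negative control and fungus without compound as positive control. Incubation 22 °C, 48 h. MIC taken as lowest concentration with no visible growth. Run in triplicate.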

Fusarium oxysporum [3] = assay: Antifungal activity against Fusarium oxysporum at 800 ug/ml incubated for 48 hrs by microdilution method; type: functional, organism-based; method in brief: as §2
SW480 [4] = assay: Growth inhibition of human SW480 cells at 40 uM by MTT assay; type: functional, cell-based
A549 [5] = assay: Growth inhibition of human A549 cells at 40 uM by MTT assay; type: functional, cell-based
[6] = Antifungal activity against Gaeumannomyces graminis at 800 ug/ml incubated for 48 hrs by microdilution method; type: functional; method in brief: as §2
[7] = Antifungal activity against Verticillium cinnabarinum at 800 ug/ml incubated for 48 hrs by microdilution method; type: functional; method in brief: as §2
HL-60 [8] = assay: Growth inhibition of human HL60 cells at 40 uM by MTT assay; type: functional, cell-based
SMMC-7721 [9] = assay: Growth inhibition of human SMMC7721 cells at 40 uM by MTT assay; type: functional, cell-based
MCF7 [10] = assay: Growth inhibition of human MCF7 cells at 40 uM by MTT assay; type: functional, cell-based
[11] = Antifungal activity against Gaeumannomyces graminis incubated for 48 hrs by microdilution method; type: functional; method in brief: as §2
[12] = Antifungal activity against Verticillium cinnabarinum incubated for 48 hrs by microdilution method; type: functional; method in brief: as §2
Fusarium oxysporum [13] = assay: Antifungal activity against Fusarium oxysporum incubated for 48 hrs by microdilution method; type: functional; method in brief: as §2
Pyricularia oryzae [14] = assay: Antifungal activity against Pyricularia oryzae incubated for 48 hrs by microdilution method; type: functional; method in brief: as §1
Fusarium verticillioides [15] = assay: Antifungal activity against Fusarium moniliforme incubated for 48 hrs by microdilution method; type: functional; method in brief: as §2
SW480 [16] = assay: Growth inhibition of human SW480 cells by MTT assay; type: functional, cell-based
A549 [17] = assay: Growth inhibition of human A549 cells by MTT assay; type: functional, cell-based
SMMC-7721 [18] = assay: Growth inhibition of human SMMC7721 cells by MTT assay; type: functional, cell-based
HL-60 [19] = assay: Growth inhibition of human HL60 cells by MTT assay; type: functional, cell-based
MCF7 [20] = assay: Growth inhibition of human MCF7 cells by MTT assay; type: functional, cell-based

Compound | Activity (Pyricularia oryzae [1]) | Activity (Fusarium verticillioides [2]) | Activity (Fusarium oxysporum [3]) | growth inhibition (GI) (SW480 [4]) | growth inhibition (GI) (A549 [5]) | Activity [6] | Activity [7] | growth inhibition (GI) (HL-60 [8]) | growth inhibition (GI) (SMMC-7721 [9]) | growth inhibition (GI) (MCF7 [10]) | MIC [11] [µg/mL] | MIC [12] [µg/mL] | MIC (Fusarium oxysporum [13]) [µg/mL] | MIC (Pyricularia oryzae [14]) [µg/mL] | MIC (Fusarium verticillioides [15]) [µg/mL] | IC50 (SW480 [16]) [µM] | IC50 (A549 [17]) [µM] | IC50 (SMMC-7721 [18]) [µM] | IC50 (HL-60 [19]) [µM] | IC50 (MCF7 [20]) [µM]
C/C1=C/C=C\C=C\[C@H](C)[C@@H](O)CC(=O)/C(C)=C/C[C@H](O)/C=C/[C@H](C)[C@H](O)[C@@H](C)/C=C(\C)C(=O)c2c(O)c(C)cc3c2C(=O)C(O)=C(NC1=O)C3=O | inactive | inactive | inactive | inactive | inactive | inactive | inactive | inactive | inactive | inactive | – | – | – | – | – | – | – | – | – | –
C/C1=C/C=C\C=C\[C@H](C)[C@@H](O)CC(=O)/C(C)=C/C[C@H](O)/C=C/[C@H](C)[C@H](O)[C@@H](C)/C=C(\C)C(=O)c2c(O)c(C)cc3c2C(=O)C(N)=C(NC1=O)C3=O [NAPHTHOMYCIN L] | – | – | – | inactive | inactive | – | – | inactive | inactive | inactive | 600 (≈ 856 µM) | 600 (≈ 856 µM) | 600 (≈ 856 µM) | 600 (≈ 856 µM) | 300 (≈ 428 µM) | – | – | – | – | –
C/C1=C/C=C\C=C\[C@H](C)[C@@H](O)CC(=O)/C(C)=C/C[C@H](O)/C=C/[C@H](C)[C@H](O)[C@@H](C)/C=C(\C)C(=O)c2c(O)c(C)cc3c2C(=O)C(SCC(=O)O)=C(NC1=O)C3=O | inactive | inactive | inactive | inactive | inactive | inactive | inactive | inactive | inactive | inactive | – | – | – | – | – | – | – | – | – | –
C/C1=C/C=C\C=C\[C@H](C)[C@@H](O)CC(=O)/C(C)=C/C[C@H](O)/C=C/[C@H](C)[C@H](O)[C@@H](C)/C=C(\C)C(=O)c2c(O)c(C)cc3c2C(=O)C(Cl)=C(NC1=O)C3=O [NAPHTHOMYCIN A] | – | – | – | – | – | – | – | – | – | – | 400 (≈ 555 µM) | 400 (≈ 555 µM) | 400 (≈ 555 µM) | 400 (≈ 555 µM) | 100 (≈ 139 µM) | 11.7 | 15.9 | 16.6 | 25.6 | 11.7
C/C1=C/C=C\C=C\[C@H](C)[C@@H](O)CC(=O)/C(C)=C/C[C@H](O)/C=C/[C@H](C)[C@H](O)[C@@H](C)/C=C(\C)C(=O)c2c(O)c(C)cc3c2C(=O)C=C(NC1=O)C3=O | inactive | inactive | inactive | inactive | inactive | inactive | inactive | inactive | inactive | inactive | – | – | – | – | – | – | – | – | – | –
C/C1=C/C=C\C=C\[C@H](C)[C@@H](O)CC(=O)/C(C)=C/C[C@H](O)/C=C/[C@H](C)[C@H](O)[C@@H](C)/C=C(\C)C(=O)c2c(O)c(C)cc3c2C(=O)C(NCCSC2=C4NC(=O)\C(C)=C/C=C\C=C\[C@H](C)[C@@H](O)CC(=O)/C(C)=C/C[C@H](O)/C=C/[C@H](C)[C@H](O)[C@@H](C)/C=C(\C)C(=O)c5c(O)c(C)cc(c5C2=O)C4=O)=C(NC1=O)C3=O | inactive | inactive | inactive | inactive | inactive | inactive | inactive | inactive | inactive | inactive | – | – | – | – | – | – | – | – | – | –
